Results: paper PMC12103582 (Nature Communications, 2025)

Legend:
[1] = test system: patients who underwent elective abdominal surgery; assay: HSK21542-303: safety; assay type: in vivo, human
Procedure, shortened: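 First dose given by i.v. pump within 10 min of randomization and a resting NRS ≥4 (within 4 h postsurgery); three doses 8 h ±15 min apart. Rescue flurbiprofen axetil 50 mg i.v. Antiemetic on demand only, tropisetron 2.5 mg preferred. TEAEs graded by CTCAE v5.0, with labs, ECG and vital signs over an 8-day follow-up.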

[2] = test system: postoperative pain in patients who underwent elective abdominal surgery; assay: HSK21542-303 phase 3 trial: efficacy; assay type: in vivo, human; conditions: for SPID0–12h, LS mean (SE): 1.0 μg/kg (tramadol 50 mg/dose) i.v. at 0, 8, 16 h; for Time to rescue analgesic initiation, P25 (95% CI): 25th percentile; for Cumulative rescue analgesic dose 0–12h / Cumulative rescue analgesic dose 0–24 h: flurbiprofen axetil i.v.; for Cumulative rescue analgesic dose 0–12h / Cumulative rescue analgesic dose 0–24 h / Duration of analgesic effect / Patient satisfaction score / Physician satisfaction score: mean (SD); for Rescue analgesic received 0–12h, n (%) / Rescue analgesic received 0–24 h, n (%): rescue flurbiprofen axetil 50 mg i.v.; for NRS ≤3 12 h, n (%) / NRS ≤3 24 h, n (%): resting pain; for Patient satisfaction score / Physician satisfaction score: scale 0–10 at 24 h
[3] = cited from earlier work
[4] = HSK21542-303, follow-up period, arms taken as HSK21542 vs tramadol vs placebo
[5] = HSK21542-303, FAS, flurbiprofen axetil 50 mg i.v.

COc1cccc(C2(O)CCCCC2CN(C)C)c1 (stereo not drawn) [Tramadol, tramadol]
incidence of nausea ([1]; HSK21542-303): 41.9% | incidence of vomiting ([1]; HSK21542-303): 38.0% | patients administered antiemetics within 24 h post first dose ([1]; HSK21542-303): 54 (41.9%) n (%) | patients with TEAEs that led to study withdrawal ([1]; HSK21542-303): two | Anemia ([1]; HSK21542-303, safety set): 16 (12.4) n (%) | Decreased lymphocyte count ([1]; HSK21542-303, safety set): 0 n (%) | Decreased serum potassium ([1]; HSK21542-303, safety set): 3 (2.3) n (%) | Decreased thyroid-stimulating hormone ([1]; HSK21542-303, safety set): 0 n (%) | Drug-related TEAE ([1]; HSK21542-303, safety set): 74 (57.4) n (%) | Fever ([1]; HSK21542-303, safety set): 10 (7.8) n (%) | Hematuria ([1]; HSK21542-303, safety set): 2 (1.6) n (%) | Hypokalemia ([1]; HSK21542-303, safety set): 10 (7.8) n (%) | Inflammation ([1]; HSK21542-303, safety set): 1 (0.8) n (%) | Nausea ([1]; HSK21542-303, safety set): 54 (41.9) n (%) | SAE ([1]; HSK21542-303, safety set): 1 (0.8) n (%) | Vomiting ([1]; HSK21542-303, safety set): 49 (38.0) n (%) | Any AE ([1]; HSK21542-303, safety set, 1.0 μg/kg (tramadol 50 mg/dose) i.v. at 0, 8, 16 h): 108 (83.7) n (%) | SAE ([1]; HSK21542-303, safety set, listed as tramadol): One | abnormal diastolic blood pressure [1, 4]: 0 cases | abnormal heart rate [1, 4]: 1 case | abnormal systolic blood pressure [1, 4]: 0 case | patients with NRS ≤3 within 12 h ([2]; HSK21542-303, FAS): 51.2% | patients with NRS ≤3 within 24 h ([2]; HSK21542-303, FAS): 48.1% | SPID0–12h, LS mean (SE) ([2]; HSK21542-303, FAS): −28.7 (1.11) | Time to rescue analgesic initiation, P25 (95% CI) ([2]; HSK21542-303, FAS): 1.17 (0.53, 4.57) h | patients who received rescue analgesics within 0–12 h after first dose [2, 5]: 34.1% | patients who received rescue analgesics within 0–24 h after first dose [2, 5]: 35.7% | Cumulative rescue analgesic dose 0–12h ([2]; HSK21542-303, FAS): 26.7 (44.21) mg | Cumulative rescue analgesic dose 0–24 h ([2]; HSK21542-303, FAS): 29.3 (46.78) mg | Duration of analgesic effect ([2]; HSK21542-303, FAS): 21.3 (5.46) h | Rescue analgesic received 0–12h, n (%) ([2]; HSK21542-303, FAS): 44 (34.1) n (%) | Rescue analgesic received 0–24 h, n (%) ([2]; HSK21542-303, FAS): 46 (35.7) n (%) | NRS ≤3 12 h, n (%) ([2]; HSK21542-303, FAS): 66 (51.2) n (%) | NRS ≤3 24 h, n (%) ([2]; HSK21542-303, FAS): 62 (48.1) n (%) | Patient satisfaction score ([2]; HSK21542-303, FAS): 8.5 (1.58) | Physician satisfaction score ([2]; HSK21542-303, FAS): 8.4 (1.42) | SPID0–12h, LS mean (SE) ([2]; HSK21542-303, PPS): −29.8 (0.99) | Time to rescue analgesic initiation, P25 (95% CI) ([2]; HSK21542-303, PPS): 1.89 (0.60, 12.73) h | Cumulative rescue analgesic dose 0–12h ([2]; HSK21542-303, PPS): 23.3 (39.39) mg | Cumulative rescue analgesic dose 0–24 h ([2]; HSK21542-303, PPS): 26.0 (42.68) mg | Duration of analgesic effect ([2]; HSK21542-303, PPS): 22.4 (3.09) h | Rescue analgesic received 0–12h, n (%) ([2]; HSK21542-303, PPS): 39 (32.5) n (%) | Rescue analgesic received 0–24 h, n (%) ([2]; HSK21542-303, PPS): 41 (34.2) n (%) | NRS ≤3 12 h, n (%) ([2]; HSK21542-303, PPS): 63 (52.5) n (%) | NRS ≤3 24 h, n (%) ([2]; HSK21542-303, PPS): 59 (49.2) n (%) | Patient satisfaction score ([2]; HSK21542-303, PPS): 8.5 (1.59) | Physician satisfaction score ([2]; HSK21542-303, PPS): 8.4 (1.43) | excretion [3]: mainly excreted via the kidneys
